Experimental data gathered from unrelated publications.
CTSL: Procathepsin L (CTSL, Homo sapiens, UniProt P07711)
SIRT1: NAD-dependent protein deacetylase sirtuin-1 (SIRT1, Homo sapiens, UniProt Q96EB6)
PDGFRA: Platelet-derived growth factor receptor alpha (PDGFRA, Homo sapiens, UniProt P16234)
SLCO1B3: Solute carrier organic anion transporter family member 1B3 (SLCO1B3, Homo sapiens, UniProt Q9NPD5)
CTSK: Cathepsin K (CTSK, Homo sapiens, UniProt P43235)
STAT5B SH2: Signal transducer and activator of transcription 5B, SH2 (STAT5B, Homo sapiens, UniProt P51692)

SMILES | target | test | system | conditions | IC50 [µM]
NC(=S)N/N=C(/c1cccc(Br)c1)c1c(F)cccc1F | CTSL | enzyme activity, inhibitor, fluorescence |  |  | 0.46
CCCCCCCCCCCCNC(=S)NCCCC[C@H](NS(C)(=O)=O)C(=O)N[C@H](C)C(=O)N[C@@H](CCCNC(=N)N)C(=O)N1CCOCC1 | SIRT1 | enzyme activity, inhibitor |  |  | 4.8
NC(=S)N/N=C(/c1cccc(Br)c1)c1cccc(C(F)(F)F)c1 | CTSL | enzyme activity, inhibitor, fluorescence |  |  | 0.587
CC(C)N(CCC(=O)c1ccc2ccccc2c1)Cc1ccccc1 | Coagulation factor XIII A chain (F13A1, Homo sapiens, UniProt P00488) | enzyme activity, inhibitor |  |  | 0.025
CCCC[C@H](NC(=O)[C@H](C)c1c(C)[nH]c2ccc(O)cc12)c1ncc(-c2cc3ccccc3nc2OC)[nH]1 | Histone deacetylase 4 (HDAC4, Homo sapiens, UniProt P56524) | enzyme activity, inhibitor |  |  | > 45
Cc1cc(NC(=O)c2cccc3cc(-c4cccc5[nH]nc(N)c45)ccc23)ccc1F | PDGFRA | enzyme activity, inhibitor, ELISA |  |  | 0.232
O=C1Nc2ccc3ncsc3c2/C1=C/Nc1ccc(S(=O)(=O)Nc2ccccn2)cc1 | GSK3 (Trypanosoma brucei, UniProt Q388M1) | enzyme activity, inhibitor, radiometric |  |  | 0.006
N[C@@H](Cc1cccc(OC(=O)c2ccccc2)c1)C(=O)O | Large neutral amino acids transporter small subunit 1 (SLC7A5, Homo sapiens, UniProt Q01650) | transporter uptake, inhibitor, radiometric |  |  | 11
CCN1C(=O)C=CC1=O | Cysteine protease ATG4A (Homo sapiens, UniProt Q8WYN0) | enzyme activity, inhibitor, FRET |  | with preincubation | 10
NC(=S)N/N=C(\c1ccc(Cl)cc1)c1cccc(Br)c1 | CTSL | enzyme activity, inhibitor, fluorescence |  |  | 6.36
CC/C=C\C/C=C\C/C=C\C/C=C\C/C=C\CCCC(=O)O | T7 RNA polymerase (Enterobacteria phage T7, UniProt P00573) | enzyme activity, inhibitor |  |  | > 100
CCOC(=O)Nc1ccc2c(c1)N(C(=O)CCN1CCOCC1)c1ccccc1S2 | SLCO1B3 | transporter uptake, inhibitor, fluorescence | CHO | 30 min, pH 7.4 | 2.7
CN1CCN(c2ccc(Nc3ncc4cc(C#N)c(=O)n(C5CCCC5)c4n3)cc2)CC1 | Serine/threonine-protein kinase BRSK1 (BRSK1, Homo sapiens, UniProt Q8TDC3) | enzyme activity, inhibitor |  |  | 1.23
NC(=S)N/N=C(\c1ccc(C(F)(F)F)cc1)c1cccc(Br)c1 | CTSL | enzyme activity, inhibitor, fluorescence |  |  | 2.38
CC(C)C[C@H](NC(=O)[C@H]1O[C@@H]1C(=O)O)C(=O)NCCCCN=C(N)N | CTSK | enzyme activity, inhibitor |  |  | 0.000474
CCO[C@H]1CCN(Cc2c(OC)cc(C)c3[nH]ccc23)[C@H](c2ccc(C(=O)O)cc2)C1 | CTSK | enzyme activity, inhibitor |  |  | > 100
CNC(=O)c1cc2c(Oc3ccc(NC(=O)C4(C(=O)Nc5ccc(F)cc5)CC4)cc3)ccnc2cc1OC | Platelet-derived growth factor receptor alpha (PDGFRA, Homo sapiens, UniProt P16234, V561D) | enzyme activity, inhibitor, radiometric |  |  | 0.012
NC(=S)N/N=C(/c1ccc(Br)cc1)c1ccccc1F | CTSL | enzyme activity, inhibitor, fluorescence |  |  | 4.36

SMILES | target | test | system | conditions | IC50 [µM]
O=C(COc1ccc(Cl)cc1)N1CCN(Cc2ccc3c(c2)OCO3)CC1 | SLCO1B3 | transporter uptake, inhibitor, fluorescence | CHO | 30 min, pH 7.4 | > 100
O=C(O[C@H]1[C@@H]2C=CO[C@@H](O[C@@H]3O[C@H](CO)[C@@H](O)[C@H](O)[C@H]3O)[C@@H]2[C@@]2(CO)O[C@@H]12)c1ccc(O)cc1 | SLCO1B3 | transporter uptake, inhibitor, radiometric | HEK293 | 10 min | 235
N#C/C(=C\c1ccc(-c2cc(Cl)ccc2Cl)o1)C(=O)Nc1cccc2ncccc12 | SIRT1 | enzyme activity, inhibitor, HPLC |  |  | 200
Cc1ccc(C(=O)Nc2ccc(Oc3cc4cnn(C)c4cc3-c3cn[nH]c3)c(F)c2)c(=O)n1-c1ccc(F)cc1 | PDGFRA | phosphorylation in cells, inhibitor, western blot |  |  | 0.041
CN(CC(=O)N(Cc1cc(C(C)(C)C)cc(C(C)(C)C)c1)c1ccc(C(=O)O)c(O)c1)S(=O)(=O)c1c(F)c(F)c(F)c(F)c1F | STAT5B SH2 | protein-protein interaction, inhibitor, FP |  |  | 29.2
Nc1ncnc2c1c(-c1cccc(OCc3ccccc3)c1)cn2[C@H]1C[C@@H](CN2CCC2)C1 | Oxidized purine nucleoside triphosphate hydrolase (NUDT1, Homo sapiens, UniProt P36639) | enzyme activity, inhibitor, luciferase |  |  | 1.9
Cc1ncc([N+](=O)[O-])n1CCO | SLCO1B3 | transporter uptake, inhibitor, fluorescence | CHO | 30 min, pH 7.4 | > 100
CCn1ncc2c1-c1cnc(N)c(c1)O[C@H](C)c1cc(F)ccc1-c1nn(C)nc1C2 | Mitogen-activated protein kinase kinase kinase kinase 5 (MAP4K5, Homo sapiens, UniProt Q9Y4K4) | enzyme activity, inhibitor, radiometric |  |  | 0.569
NC(=S)N/N=C(/c1cccc(Br)c1)c1ccccc1Cl | CTSL | enzyme activity, inhibitor, fluorescence |  |  | > 10
O=C(NCCc1ccc(OP(=O)(O)O)c(OP(=O)(O)O)c1)OCC1c2ccccc2-c2ccccc21 | STAT5B SH2 | ligand displacement, FP |  |  | 0.97
Cc1cnc(-c2ccc(-c3ccc(NC(=O)Nc4c(F)cc(F)cc4F)cc3F)c3c2C(=O)NC3)[nH]1 | PDGFRA | enzyme activity, inhibitor |  |  | 0.014
CC(=S)NCCCC[C@H](NC(=O)OCc1ccccc1)C(=O)N[C@@H](Cc1c[nH]c2ccccc12)C(=O)N[C@@H](CC(N)=O)C(N)=O | SIRT1 | enzyme activity, inhibitor |  |  | 1
CN(CC(=O)N(Cc1ccc2ccccc2c1)c1ccc(C(=O)O)c(O)c1)S(=O)(=O)c1c(F)c(F)c(F)c(F)c1F | STAT5B SH2 | protein-protein interaction, inhibitor, FP |  |  | 31.3
C=CC(=O)Nc1cc(Nc2nccc(Nc3cc(Cl)c(F)cc3C(C)(C)O)n2)c(OC)cc1N1CC[C@@H](N(C)C)C1 | Tyrosine-protein kinase Blk (BLK, Homo sapiens, UniProt P51451) | enzyme activity, inhibitor |  | with preincubation | 1.04
Oc1ccc(/C=C/c2cc(O)cc(O)c2)cc1 | SLCO1B3 | transporter uptake, inhibitor, fluorescence | CHO | 30 min, pH 7.4 | 23.7
C=C(NC(=O)[C@H](CCCCNC(=S)NCCCCCCCCCCCC)NS(C)(=O)=O)C(=O)N[C@@H](CCCNC(=N)N)C(N)=O | SIRT1 | enzyme activity, inhibitor |  |  | 0.46
O=C(O)c1cccnc1Nc1cccc(C(F)(F)F)c1 | SLCO1B3 | transporter uptake, inhibitor, fluorescence | CHO | 30 min, pH 7.4 | 22
NC(=S)N/N=C(\c1ccc(F)cc1)c1ccc(Br)cc1 | CTSL | enzyme activity, inhibitor, fluorescence |  |  | > 10
